Bridge positions count the residues as written; N and C are the ends. Peptide text beside a SMILES is read from it.
B1: Wnt3a: human Wnt3a, canonical, overexpressed (protein, UniProt P56704 19-352, looked up)
Protein Wnt-3a: SYPIWWSLAVGPQYSSLGSQPILCASIPGLVPKQLRFCRNYVEIMPSVAEGIKIGIQECQHQFRGRRWNCTTVHDSLAIFGPVLDKATRESAFVHAIASAGVAFAVTRSCAEGTAAICGCSSRHQGSPGKGWKWGGCSEDIEFGGMVSREFADARENRPDARSAMNRHNNEAGRQAIASHMHLKCKCHGLSGSCEVKTCWWSQPDFRAIGDFLKDKYDSASEMVVEKHRESRGWVETLRPRYTYFKVPTERDLVYYEASPNFCEPNPETGSFGTRDRTCNVSSHGIDGCDLLCCGRGHNARAERRREKCRCVFHWCCYVSCQECTRVYDVHTCK
B2: YW210.09 Fab (Fab, V domains shown)
VH: EVQLVESGGGLVQPGGSLRLSCAASGFTFTNSYIHWVRQAPGKGLEWVGWITPYGGYTNYADSVKGRFTISADTSKNTAYLQMNSLRAEDTAVYYCARGSGHVNAVKNYGYVMDYWGQGTLVTVSS
VL: DIQMTQSPSSLSASVGDRVTITCRASQDVSTAVAWYQQKPGKAPKLLIYSASFLYSGVPSRFSGSGSGTDFTLTISSLQPEDFATYYCQQSYTTPPTFGQGTKVEIK
B3: Wnt1: human Wnt1, canonical, overexpressed (protein, UniProt P04628 28-370, looked up)
Proto-oncogene Wnt-1: ANSSGRWWGIVNVASSTNLLTDSKSLQLVLEPSLQLLSRKQRRLIRQNPGILHSVSGGLQSAVRECKWQFRNRRWNCPTAPGPHLFGKIVNRGCRETAFIFAITSAGVTHSVARSCSEGSIESCTCDYRRRGPGGPDWHWGGCSDNIDFGRLFGREFVDSGEKGRDLRFLMNLHNNEAGRTTVFSEMRQECKCHGMSGSCTVRTCWMRLPTLRAVGDVLRDRFDGASRVLYGNRGSNRASRAELLRLEPEDPAHKPPSPHDLVYFEKSPNFCTYSGRLGTAGTAGRACNSSSPALDGCELLCCGRGHRTRTQRVTERCNCTFHWCCHVSCRNCTHTRVLHECL

How the values were obtained:
[1] = tested on: Wnt1-mediated β-catenin signaling; assay: TOPbrite dual-luciferase reporter assay, inhibition of Wnt1-mediated signaling; format: cell-based, human; settings: HEK293 TOPbrite cells transfected with Wnt1; treatment 6 h before measurement
Method in brief: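 Wnt1 construct was transfected with FuGENE HD into TOPbrite/Renilla HEK293 cells (DMEM/F12, 10% FBS, hygromycin, 37 °C), seeded 24 h earlier, then incubated 24–48 h. Linker peptides or LRP6 Fabs were added 6 h before reading. Dual-Glo firefly/Renilla luminescence ratio was calculated, in some instances normalized to nontreated controls.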

Reck = assay: ELISA binding of linker peptides to Reck; settings: immobilised biotinylated peptide
Method in brief: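 Neutravidin-coated (5 μg/mL) plates blocked with 0.5% BSA/PBS for 2 h at room temperature, then loaded with 1 μg biotinylated linker peptide per well. Serial dilutions of His-tagged Reck in PBS/0.5% BSA/0.05% Tween 20 were incubated for 45 min at room temperature. After washing, bound protein was detected with HRP anti-His (1:5,000, 45 min) and TMB, reading absorbance at 450 nm.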

LRP6E1E2 = assay: ELISA competition assay of Wnt.cys peptides with Fab YW210 for LRP6E1E2; format: binding, human; settings: LRP6E1E2 constant at 3x EC50, serial dilution of YW210
[2] = tested on: HEK293 luciferase reporter cells, phospho-LRP6 and active β-catenin; format: cell-based, human; settings: overexpression, 250 ng DNA, 24 h, Western blot
[3] = tested on: HEK293 TOPbrite reporter cells, β-catenin signaling; format: cell-based, human; settings: transfection of 0 to 25 ng construct, 24 to 48 h; normalized to empty vector
Method in brief: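 HEK293 cells carried a stable firefly TOPbrite Wnt reporter plus pRL-SV40 Renilla and were kept in DMEM/F12 (50:50) with 10% FBS, GlutaMAX and 40 μg/mL hygromycin at 37 °C, 5% CO2. Cells were seeded at 20,000–40,000 per well, grown 24 h, then transfected with 0–25 ng Wnt or chimera construct using FuGENE HD. After 24–48 h, Dual-Glo firefly/Renilla ratio was normalized to empty vector.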

[4] = target: hLRP6_(E1E2) (residues 20 to 631), C-terminal hexahistidine-tag, for ELISA (human, UniProt O75581); assay: ELISA
hLRP6_(E1E2) (residues 20 to 631), C-terminal hexahistidine-tag, for ELISA, sequence (O75581 20-631): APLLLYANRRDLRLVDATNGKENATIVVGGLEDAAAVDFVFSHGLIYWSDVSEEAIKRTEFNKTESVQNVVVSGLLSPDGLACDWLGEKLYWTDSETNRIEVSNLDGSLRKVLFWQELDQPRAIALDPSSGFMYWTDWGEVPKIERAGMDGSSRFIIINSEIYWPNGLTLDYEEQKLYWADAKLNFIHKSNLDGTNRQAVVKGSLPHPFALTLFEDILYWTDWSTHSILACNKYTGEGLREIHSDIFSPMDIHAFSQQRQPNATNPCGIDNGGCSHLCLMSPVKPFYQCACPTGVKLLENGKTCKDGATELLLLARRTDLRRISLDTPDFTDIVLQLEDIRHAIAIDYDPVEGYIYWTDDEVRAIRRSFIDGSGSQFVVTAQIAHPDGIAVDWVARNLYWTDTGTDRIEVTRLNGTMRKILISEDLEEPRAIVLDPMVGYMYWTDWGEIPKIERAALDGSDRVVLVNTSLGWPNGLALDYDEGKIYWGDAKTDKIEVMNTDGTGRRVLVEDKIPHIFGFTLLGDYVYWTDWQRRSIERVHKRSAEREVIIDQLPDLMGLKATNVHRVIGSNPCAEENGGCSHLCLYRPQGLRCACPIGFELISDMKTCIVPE

| Molecule | inhibition of Wnt1-mediated β-catenin signaling [1] | competition of Fab YW210 with the peptide for LRP6E1E2 binding (LRP6E1E2) | other results |
| --- | --- | --- | --- |
| CC[C@H](C)[C@@H]1NC(=O)[C@H](CCCCN)NC(=O)[C@H](CC(C)C)NC(=O)[C@H](Cc2ccccc2)NC(=O)[C@H]([C@@H](C)O)NC(=O)[C@@H]2CCCN2C(=O)[C@H](CCCNC(=N)N)NC(=O)[C@H](CCCCN)NC(=O)[C@H](CC(N)=O)NC(=O)[C@H](CCCNC(=N)N)NC(=O)[C@H](CO)NC(=O)[C@H](C)NC(=O)[C@H](CCCNC(=N)N)NC(=O)[C@H](C(C)C)NC(=O)[C@@H]2CCCN2C(=O)[C@H](CCC(=O)O)NC(=O)[C@H](C(C)C)NC(=O)[C@H](Cc2c[nH]cn2)NC(=O)[C@H](C(C)C)NC(=O)[C@@H](NC(=O)[C@@H](N)CCC(=O)O)CSSC[C@@H](C(=O)N[C@H](C(=O)O)C(C)C)NC(=O)[C@H](CC(=O)O)NC(=O)[C@H]([C@@H](C)O)NC(=O)[C@H](CC(=O)O)NC(=O)[C@H](CCSC)NC(=O)[C@@H]2CCCN2C(=O)[C@H](CCCCN)NC(=O)[C@H](CCCNC(=N)N)NC(=O)[C@H](Cc2ccc(O)cc2)NC(=O)[C@H](CO)NC(=O)[C@H](CC(C)C)NC(=O)[C@@H]2CCCN2C(=O)[C@H](CCCCN)NC(=O)[C@H](CCCCN)NC1=O [W7a.cys] (H-ECVHVEPVRASRNKRPTFLKIKKPLSYRKPMDTDCV-OH; disulfide 2-35; N-terminus and C-terminus assumed) | inhibited | partially | binding to Reck (Reck): bound Reck |
| CSCC[C@@H]1NC(=O)[C@H](CCC(=O)O)NC(=O)[C@H](CO)NC(=O)[C@@H](NC(=O)[C@@H](N)CO)CSSC[C@@H](C(=O)N[C@H](C(=O)O)C(C)C)NC(=O)[C@H](CC(=O)O)NC(=O)[C@H](CCCNC(=N)N)NC(=O)[C@H](CCC(=O)O)NC(=O)[C@H]([C@@H](C)O)NC(=O)[C@@H]2CCCN2C(=O)[C@H](C(C)C)NC(=O)[C@H](CCCCN)NC(=O)[C@H](Cc2ccccc2)NC(=O)[C@H](Cc2ccc(O)cc2)NC(=O)[C@H]([C@@H](C)O)NC(=O)[C@H](Cc2ccc(O)cc2)NC(=O)[C@H](CCCNC(=N)N)NC(=O)[C@@H]2CCCN2C(=O)[C@H](CCCNC(=N)N)NC(=O)[C@H](CC(C)C)NC(=O)[C@H]([C@@H](C)O)NC(=O)[C@H](CCC(=O)O)NC(=O)[C@H](C(C)C)NC(=O)[C@H](Cc2c[nH]c3ccccc23)NC(=O)CNC(=O)[C@H](CCCNC(=N)N)NC(=O)[C@H](CO)NC(=O)[C@H](CCC(=O)O)NC(=O)[C@H](CCCNC(=N)N)NC(=O)[C@H](Cc2c[nH]cn2)NC(=O)[C@H](CCCCN)NC(=O)[C@H](CCC(=O)O)NC(=O)[C@H](C(C)C)NC(=O)[C@H](C(C)C)NC1=O [W3a.cys] (H-SCSEMVVEKHRESRGWVETLRPRYTYFKVPTERDCV-OH; disulfide 2-35; N-terminus and C-terminus assumed) | – | could not be outcompeted | – |
| CC(C)C[C@@H]1NC(=O)[C@H](CCC(=O)O)NC(=O)[C@H](C)NC(=O)[C@H](CCCNC(=N)N)NC(=O)[C@H](CO)NC(=O)[C@H](C)NC(=O)[C@H](CCCNC(=N)N)NC(=O)[C@H](CC(N)=O)NC(=O)[C@H](CO)NC(=O)CNC(=O)[C@H](CCCNC(=N)N)NC(=O)[C@H](CC(N)=O)NC(=O)CNC(=O)[C@H](Cc2ccc(O)cc2)NC(=O)[C@H](CC(C)C)NC(=O)[C@H](C(C)C)NC(=O)[C@H](CCCNC(=N)N)NC(=O)[C@H](CO)NC(=O)[C@@H](NC(=O)CN)CSSC[C@@H](C(=O)N[C@H](C(=O)O)C(C)C)NC(=O)[C@H](CC(=O)O)NC(=O)[C@H](Cc2c[nH]cn2)NC(=O)[C@@H]2CCCN2C(=O)[C@H](CO)NC(=O)[C@@H]2CCCN2C(=O)[C@@H]2CCCN2C(=O)[C@H](CCCCN)NC(=O)[C@H](Cc2c[nH]cn2)NC(=O)[C@H](C)NC(=O)[C@@H]2CCCN2C(=O)[C@H](CC(=O)O)NC(=O)[C@H](CCC(=O)O)NC(=O)[C@@H]2CCCN2C(=O)[C@H](CCC(=O)O)NC(=O)[C@H](CC(C)C)NC(=O)[C@H](CCCNC(=N)N)NC(=O)[C@H](CC(C)C)NC1=O [W1.cys] (H-GCSRVLYGNRGSNRASRAELLRLEPEDPAHKPPSPHDCV-OH; disulfide 2-38; N-terminus and C-terminus assumed) | inhibited | competed strongly | – |
| YW210: Fab that binds predominantly to the LRP6 E1 domain [reference compound] | inhibited Wnt1-induced signaling | – | – |
| CSCC[C@@H]1NC(=O)[C@H](C(C)C)NC(=O)[C@H](CCC(N)=O)NC(=O)[C@H](C(C)C)NC(=O)[C@@H](NC(=O)CN)CSSC[C@@H](C(=O)N[C@H](C(=O)O)C(C)C)NC(=O)[C@H](CC(=O)O)NC(=O)[C@H]([C@@H](C)O)NC(=O)[C@H](CCCNC(=N)N)NC(=O)[C@H]([C@@H](C)O)NC(=O)[C@H](C)NC(=O)[C@H](CCCNC(=N)N)NC(=O)[C@H](CCCNC(=N)N)NC(=O)[C@H](Cc2ccc(O)cc2)NC(=O)CNC(=O)[C@H](CCC(N)=O)NC(=O)[C@H](CCCNC(=N)N)NC(=O)[C@H](C)NC(=O)[C@H](C)NC(=O)[C@H]([C@@H](C)O)NC(=O)[C@H](Cc2ccccc2)NC(=O)[C@H](CC(N)=O)NC(=O)[C@H](C)NC(=O)CNC(=O)[C@H](CC(=O)O)NC(=O)[C@H](CCC(N)=O)NC(=O)[C@H]([C@@H](C)O)NC(=O)[C@H](C)NC1=O [W2b.cys] (H-GCVQVMATQDGANFTAARQGYRRATRTDCV-OH; disulfide 2-29; N-terminus and C-terminus assumed) | inhibited | competed strongly | – |
| B1 | – | – | LRP6 phosphorylation [2]: induced; accumulation of active (nonphosphorylated) β-catenin [2]: induced; β-catenin signaling induced by overexpression (TOPbrite) [3]: induced β-catenin signaling |
| B2 | – | – | binding result [4]: binds |
| B3 | – | – | LRP6 phosphorylation [2]: induced; accumulation of active (nonphosphorylated) β-catenin [2]: induced; β-catenin signaling induced by overexpression (TOPbrite) [3]: induced β-catenin signaling |
